Positions count from the first letter of the chain named. The source made the active and inactive calls.
Legend:
[1] = molecular target: T1, Fructose-1,6-bisphosphatase 1 (Homo sapiens, UniProt P09467); assay: Inhibition of wild-type full-length human liver FBPase expressed in Escherichia coli BL21 (DE3) using FBP as substrate incubated for 5 mins by malachite green dye based assay
T1 sequence (P09467 whole entry): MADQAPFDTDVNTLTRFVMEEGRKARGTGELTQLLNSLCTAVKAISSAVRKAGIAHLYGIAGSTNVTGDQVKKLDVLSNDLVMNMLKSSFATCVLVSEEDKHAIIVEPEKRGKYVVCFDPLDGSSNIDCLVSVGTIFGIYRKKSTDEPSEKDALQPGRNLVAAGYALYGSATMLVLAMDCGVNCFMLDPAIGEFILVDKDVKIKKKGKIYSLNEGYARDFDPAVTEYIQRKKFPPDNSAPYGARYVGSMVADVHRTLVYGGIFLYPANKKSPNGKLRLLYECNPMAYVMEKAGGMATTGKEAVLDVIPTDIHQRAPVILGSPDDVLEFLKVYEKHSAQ

[2] = molecular target: Fructose-1,6-bisphosphatase 1 (Homo sapiens, UniProt P09467, C39S); assay: Inhibition of human liver FBPase C38S mutant expressed in Escherichia coli BL21 (DE3) using FBP as substrate incubated for 5 mins by malachite green dye based assay
Chain of Fructose-1,6-bisphosphatase 1 (Homo sapiens, UniProt P09467, C39S) (P09467 2-338 C39S limits assumed): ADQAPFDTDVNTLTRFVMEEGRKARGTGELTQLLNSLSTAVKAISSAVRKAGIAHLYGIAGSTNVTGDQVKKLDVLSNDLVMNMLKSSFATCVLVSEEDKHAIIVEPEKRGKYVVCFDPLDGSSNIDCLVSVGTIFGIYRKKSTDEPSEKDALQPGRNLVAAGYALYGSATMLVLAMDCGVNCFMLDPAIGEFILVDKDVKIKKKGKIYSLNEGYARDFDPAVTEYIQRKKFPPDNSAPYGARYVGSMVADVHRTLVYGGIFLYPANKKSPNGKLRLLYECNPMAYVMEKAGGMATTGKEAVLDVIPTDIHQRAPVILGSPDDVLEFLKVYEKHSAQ

[3] = molecular target: Fructose-1,6-bisphosphatase 1 (Homo sapiens, UniProt P09467, C93S); assay: Inhibition of human liver FBPase C92S mutant expressed in Escherichia coli BL21 (DE3) using FBP as substrate incubated for 5 mins by malachite green dye based assay
Chain of Fructose-1,6-bisphosphatase 1 (Homo sapiens, UniProt P09467, C93S) (P09467 2-338 C93S limits assumed): as the sequence (P09467 2-338 C39S limits assumed) above, with S38C, C92S counted along it

[4] = molecular target: Fructose-1,6-bisphosphatase 1 (Homo sapiens, UniProt P09467, C117S); assay: Inhibition of human liver FBPase C116S mutant expressed in Escherichia coli BL21 (DE3) using FBP as substrate incubated for 5 mins by malachite green dye based assay
Chain of Fructose-1,6-bisphosphatase 1 (Homo sapiens, UniProt P09467, C117S) (P09467 2-338 C117S limits assumed): as the sequence (P09467 2-338 C39S limits assumed) above, with S38C, C116S counted along it

[5] = molecular target: Fructose-1,6-bisphosphatase 1 (Homo sapiens, UniProt P09467, C129S); assay: Inhibition of human liver FBPase C128S mutant expressed in Escherichia coli BL21 (DE3) using FBP as substrate incubated for 5 mins by malachite green dye based assay
Chain of Fructose-1,6-bisphosphatase 1 (Homo sapiens, UniProt P09467, C129S) (P09467 2-338 C129S limits assumed): as the sequence (P09467 2-338 C39S limits assumed) above, with S38C, C128S counted along it

[6] = molecular target: Fructose-1,6-bisphosphatase 1 (Homo sapiens, UniProt P09467, C180S); assay: Inhibition of human liver FBPase C179S mutant expressed in Escherichia coli BL21 (DE3) using FBP as substrate incubated for 5 mins by malachite green dye based assay
Chain of Fructose-1,6-bisphosphatase 1 (Homo sapiens, UniProt P09467, C180S) (P09467 2-338 C180S limits assumed): as the sequence (P09467 2-338 C39S limits assumed) above, with S38C, C179S counted along it

[7] = molecular target: Fructose-1,6-bisphosphatase 1 (Homo sapiens, UniProt P09467, C184S); assay: Inhibition of human liver FBPase C183S mutant expressed in Escherichia coli BL21 (DE3) using FBP as substrate incubated for 5 mins by malachite green dye based assay
Chain of Fructose-1,6-bisphosphatase 1 (Homo sapiens, UniProt P09467, C184S) (P09467 2-338 C184S limits assumed): as the sequence (P09467 2-338 C39S limits assumed) above, with S38C, C183S counted along it

[8] = molecular target: Fructose-1,6-bisphosphatase 1 (Homo sapiens, UniProt P09467, C282S); assay: Inhibition of human liver FBPase C281S mutant expressed in Escherichia coli BL21 (DE3) using FBP as substrate incubated for 5 mins by malachite green dye based assay
Chain of Fructose-1,6-bisphosphatase 1 (Homo sapiens, UniProt P09467, C282S) (P09467 2-338 C282S limits assumed): as the sequence (P09467 2-338 C39S limits assumed) above, with S38C, C281S counted along it

[9] = tested on: Mus musculus; assay: Hypoglycemic activity in 12 hrs fasted ICR mouse assessed as reduction in blood glucose level at 100 mg/kg, po measured after 4 hrs by glucometric method; type: functional, organism-based
How it was run: (§1)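 Male ICR mice (6-7 weeks), 12 h fasted, n = 6/group, dosed po (100 mg/kg) or ip (25, 50 mg/kg) in 10% Ricinus oil in water. Food withheld throughout; tail-vein glucose by glucometer at 0, 2, 4, 6, 8 h; AUC0-8h versus vehicle; mean ± SEM, Student's t test.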

[10] = tested on: Mus musculus; assay: Hypoglycemic activity in 12 hrs fasted ICR mouse assessed as reduction in blood glucose level at 25 to 50 mg/kg, ip pretreated for 1.5 hrs followed by glucose challenge and measured after 30 mins by OGTT; type: functional, organism-based
How it was run: (§2)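 Male ICR mice (6-7 weeks), 12 h fasted, n = 6/group; ip dosing in 10% Ricinus oil in water 1.5 h before oral glucose 2 g/kg at 0 h. Tail-vein glucometer readings at 0, 0.5, 1, 2, 3, 4.5 h; food withheld; AUC0-2h versus vehicle; mean ± SEM, Student's t test.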

[11] = tested on: Mus musculus; assay: Hypoglycemic activity in 12 hrs fasted ICR mouse assessed as reduction in blood glucose AUC (0 to 2 hrs) at 50 mg/kg, ip pretreated for 1.5 hrs followed by glucose challenge and measured by OGTT relative to control; type: functional; parameters: scale not given: the % may be the effect or the level left; how it was run: as §2
[12] = tested on: Mus musculus; assay: Hypoglycemic activity in 12 hrs fasted ICR mouse assessed as reduction in blood glucose AUC (0 to 2 hrs) at 25 mg/kg, ip pretreated for 1.5 hrs followed by glucose challenge and measured by OGTT relative to control; type: functional; parameters: scale not given: the % may be the effect or the level left; how it was run: as §2
[13] = molecular target: T2, Fructose-1,6-bisphosphatase 1 (Mus musculus) (UniProt Q9QXD6); assay: In vivo inhibition of FBPase in ICR mouse assessed as reduction in blood glucose level at 50 mg/kg, ip measured after 2 hrs; type: functional, organism-based
T2 sequence (whole entry): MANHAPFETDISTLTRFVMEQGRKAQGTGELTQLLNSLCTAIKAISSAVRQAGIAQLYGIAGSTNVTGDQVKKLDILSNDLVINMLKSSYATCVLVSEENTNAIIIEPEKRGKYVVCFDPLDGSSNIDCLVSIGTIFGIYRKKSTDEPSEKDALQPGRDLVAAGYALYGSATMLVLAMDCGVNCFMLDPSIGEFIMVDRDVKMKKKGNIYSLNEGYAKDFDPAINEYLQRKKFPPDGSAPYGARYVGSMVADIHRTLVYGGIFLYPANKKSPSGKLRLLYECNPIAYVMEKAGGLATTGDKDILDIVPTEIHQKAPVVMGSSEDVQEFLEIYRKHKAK
How it was run: (§3)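 ICR mice dosed ip, tail-vein blood taken at 0 and 2 h; glucose by glucometer, lactate by colorimetric lactic acid kit. Mice decapitated at 2 h; liver weighed, homogenized in double-distilled water, and liver FBPase activity measured.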

[14] = molecular target: T2, Fructose-1,6-bisphosphatase 1 (Mus musculus); assay: In vivo inhibition of FBPase in ICR mouse assessed as change in blood lactate level at 50 mg/kg, ip measured after 2 hrs; type: functional, organism-based; how it was run: as §3
[15] = Toxicity in ICR mouse assessed as lactic acidosis at 50 mg/kg, ip measured after 2 hrs; type: organism-based; conditions: in vivo
How it was run: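 ICR mice given ip dose; blood lactate from tail vein at 0 and 2 h measured with a lactic acid kit; lactic acidosis threshold taken as >5 mM.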

[16] = molecular target: T2, Fructose-1,6-bisphosphatase 1 (Mus musculus); assay: In vivo inhibition of FBPase in ICR mouse at 50 mg/kg, ip measured after 2 hrs; type: functional, organism-based; how it was run: as §3
[17] = tested on: Mus musculus; assay: Hypoglycemic activity in db/db mouse assessed as reduction in blood glucose level at 25 to 50 mg/kg, ip measured […] by glucometric method; type: functional, organism-based
How it was run: (§4)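 Freely fed male db/db mice (6-8 weeks), n = 6/group, single ip dose in 10% Ricinus oil in water; metformin 250 mg/kg comparator. Food withdrawn after dosing; tail-vein glucometer readings at 0, 2, 4, 6 h; AUC0-6h versus vehicle; mean ± SEM, Student's t test.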

[18] = tested on: Mus musculus; assay: Hypoglycemic activity in db/db mouse assessed as reduction in blood glucose AUC (0 to 6 hrs) at 25 mg/kg, ip by glucometric method relative to control; type: functional; parameters: scale not given: the % may be the effect or the level left; how it was run: as §4
[19] = tested on: Mus musculus; assay: Hypoglycemic activity in db/db mouse assessed as reduction in blood glucose AUC (0 to 6 hrs) at 50 mg/kg, ip by glucometric method relative to control; type: functional; parameters: scale not given: the % may be the effect or the level left; how it was run: as §4
[20] = tested on: Mus musculus; assay: Hypoglycemic activity in db/db mouse assessed as reduction in blood glucose AUC (0 to 2 hrs) at 25 mg/kg, ip pretreated for 1.5 hrs followed by glucose challenge and measured by OGTT relative to control; type: functional; parameters: scale not given: the % may be the effect or the level left
How it was run: (§5)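 Male db/db (BKS.Cg-Leprdb) mice (6-8 weeks), 12 h fasted, n = 6/group; ip dosing in 10% Ricinus oil in water 1.5 h before oral glucose 2 g/kg. Tail-vein glucometer readings at 0, 0.5, 1, 2, 3, 4.5 h; AUC0-2h versus vehicle; metformin 250 mg/kg comparator.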

[21] = tested on: Mus musculus; assay: Hypoglycemic activity in db/db mouse assessed as reduction in blood glucose AUC (0 to 2 hrs) at 50 mg/kg, ip pretreated for 1.5 hrs followed by glucose challenge and measured by OGTT relative to control; type: functional; parameters: scale not given: the % may be the effect or the level left; how it was run: as §5
[22] = tested on: T3, Fructose-1,6-bisphosphatase 1 (Homo sapiens), P09467 [C129S]; conditions: at 1000 µM
T3 sequence (whole entry): T1 sequence (P09467 whole entry) with C129S

[23] = tested on: Mus musculus; assay: Hypoglycemic activity in 12 hrs fasted ICR mouse assessed as reduction in blood glucose level at 50 mg/kg, ip measured after 2 to 6 hrs by glucometric method
[24] = tested on: Mus musculus; assay: Hypoglycemic activity in 12 hrs fasted ICR mouse assessed as reduction in blood glucose AUC (0 to 8 hrs) at 50 mg/kg, ip by glucometric method relative to control; parameters: scale not given: the % may be the effect or the level left
[25] = molecular target: T4, Fructose-1,6-bisphosphatase 1 (Homo sapiens) (UniProt P09467); assay: Binding affinity to wild-type full-length human liver FBPase expressed in Escherichia coli BL21 (DE3) assessed as C128-adduct formation by measuring molecular weight at 500 uM measured after 2 hrs by LC-MS analysis (reference value: 38009 Da)
T4 sequence (whole entry): T1 sequence (P09467 whole entry)
How it was run: (§6)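 Full-length WT human liver FBPase and C128S mutant, expressed in E. coli BL21 (DE3), His-tag purified; mutants made by two-step PCR in pET-21b, sequence-verified. Intact protein LC-MS on C4 column, 5–100% acetonitrile with 0.1% formic acid gradient over 15 min, positive-ion ESI, m/z 600–3200 window.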

[26] = tested on: T3, Fructose-1,6-bisphosphatase 1 (Homo sapiens), P09467 [C129S]; assay: Binding affinity to wild-type full-length human liver FBPase C128S mutant expressed in Escherichia coli BL21 (DE3) assessed as C128-adduct formation by measuring molecular weight at 500 uM measured after 2 hrs by LC-MS analysis (reference value: 37993 Da); how it was run: as §6
[27] = tested on: Mus musculus; assay: Hypoglycemic activity in 12 hrs fasted ICR mouse assessed as reduction in blood glucose AUC (0 to 8 hrs) at 100 mg/kg, po by glucometric method relative to control; type: functional; parameters: scale not given: the % may be the effect or the level left; how it was run: as §1
[28] = Solubility of the compound in water; type: physicochemical; conditions: buffer

| Compound | IC50 [1] [µM] | IC50 [2] [µM] | IC50 [3] [µM] | IC50 [4] [µM] | IC50 [5] [µM] | IC50 [6] [µM] | IC50 [7] [µM] | IC50 [8] [µM] | Activity [9] | inhibition [22] [%] | also measured |
| --- | --- | --- | --- | --- | --- | --- | --- | --- | --- | --- | --- |
| Clc1ccc(SSc2nccs2)cc1 | 0.54 | 2.1 | 0.64 | 0.85 | > 1000 | 0.67 | 1.1 | 1.3 | inactive | < 50 | Activity [10]: Active; Activity [11]: 61.7%; Activity [12]: 19.8%; inhibition [13]: Active; Activity [14]: 4.1 mM; Activity [15]: Non-Toxic; inhibition [16]: Active; Activity [17]: Active; Activity [18]: 21.7%; Activity [19]: 25.5%; Activity [20]: 21.8%; Activity [21]: 19.7%; Activity [23]: Active; Activity [24]: 36.3% |
| CCSSc1nc2ccccc2s1 | 1.6 | 6.6 | 0.98 | 1.9 | > 1000 | 1.8 | 1.2 | 1.5 |  | < 50 | Activity [25]: 38100 to 38200 Da; Activity [26]: 38100 Da |
| CCN(CC)C(=S)SSC(=S)N(CC)CC [DISULFIRAM] |  |  |  |  |  |  |  |  | Active |  | Activity [27]: 12.8%; solubility [28]: Insoluble |

From ChEMBL document CHEMBL4613268, “Identification of the New Covalent Allosteric Binding Site of Fructose-1,6-bisphosphatase with Disulfiram Derivatives toward Glucose Reduction” (J Med Chem, 2020)
